Compound activity deposited in PubChem BioAssay by several laboratories.
An excerpt weighted towards active compounds, which were near 4.4% of everything screened.
AHR act: AHR activators, primary screen, cell-based, luminescence, luciferase reporter, human | AHR-responsive luciferase reporter cells | Aryl hydrocarbon receptor (Homo sapiens), P35869 | 2.5% of 320,000 active | activation, % at 5 µM; in the data active = activation above about 47%
Target sequence (P35869 whole entry, looked up): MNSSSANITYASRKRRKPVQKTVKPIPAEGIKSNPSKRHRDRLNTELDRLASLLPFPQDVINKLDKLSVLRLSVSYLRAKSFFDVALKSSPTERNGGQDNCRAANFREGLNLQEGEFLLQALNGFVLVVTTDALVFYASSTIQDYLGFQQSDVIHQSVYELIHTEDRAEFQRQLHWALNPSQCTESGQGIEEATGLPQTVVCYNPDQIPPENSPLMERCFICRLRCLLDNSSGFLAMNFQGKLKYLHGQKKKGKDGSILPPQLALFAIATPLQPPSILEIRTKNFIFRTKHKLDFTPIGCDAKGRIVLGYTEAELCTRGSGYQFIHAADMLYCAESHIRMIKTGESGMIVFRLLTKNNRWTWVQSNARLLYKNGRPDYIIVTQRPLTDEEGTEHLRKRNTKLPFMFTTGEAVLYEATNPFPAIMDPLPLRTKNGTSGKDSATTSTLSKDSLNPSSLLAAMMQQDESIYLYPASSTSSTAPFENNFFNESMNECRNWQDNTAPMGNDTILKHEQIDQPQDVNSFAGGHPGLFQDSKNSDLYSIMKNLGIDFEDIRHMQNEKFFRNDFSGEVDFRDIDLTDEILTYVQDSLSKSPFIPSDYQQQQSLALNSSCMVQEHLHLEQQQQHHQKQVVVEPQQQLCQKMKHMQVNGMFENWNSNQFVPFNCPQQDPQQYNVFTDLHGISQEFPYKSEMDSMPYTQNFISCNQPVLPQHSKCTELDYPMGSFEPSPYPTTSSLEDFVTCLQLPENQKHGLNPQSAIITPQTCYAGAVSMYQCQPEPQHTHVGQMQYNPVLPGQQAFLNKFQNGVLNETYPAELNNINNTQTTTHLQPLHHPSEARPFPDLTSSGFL
bovine MsrA act: bovine MsrA enzyme activators, primary screen, biochemical, absorbance, HTS; AID 602163, 2012; activation, % at 10.6 µM; purified bovine MsrA, absorbance read-out; 0.3% of 360,000 active; Methionine sulfoxide reductase A (Bos taurus); in the data active = activation above about 7.5%
HTR2A ag: mouse Htr2a agonists via beta-arrestin recruitment, primary screen, cell-based, luminescence; CHO-K1 mHTR2A beta-arrestin complementation; percent of 30 µM serotonin response; 0.66% of 360,000 active; 5-hydroxytryptamine receptor 2A (Mus musculus), P35363; AID 624169, 2012; activation, % at 7.6 µM;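 active = activation above a run cutoff, the mean activation of all tested compounds plus 3 SD, cut at about 14% in these data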
MsrA inhibitor: bovine MsrA enzyme inhibitors, primary screen, biochemical, absorbance, HTS; Methionine sulfoxide reductase A (Bos taurus); inhibition, % at 15.5 µM; 0.75% of 360,000 active; purified bovine MsrA, absorbance read-out; in the data active = inhibition above about 4.5%
AI-2 QS mod: Vibrio harveyi AI-2 quorum sensing modulators, primary screen, JMH597 strain, luminescence/OD600 ratio | Vibrio harveyi JMH597 AI-2 luminescence/OD600 ratio, 9 h; active compounds read low; strain lacks LuxN and CqsS sensors; 0 = neutral-control median | activity change, % at 7.5 µM | 0.4% of 300,000 active | AID 2094, 2009; in the data active = activity change below about -75%, passing the limit was not always enough;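 also: luminescence divided by OD600 gain over 9 h not by final OD600 alone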
Tb MetRS inh: T. brucei MetRS inhibitors, primary screen, biochemical, luminescence | methionyl-tRNA synthetase (Trypanosoma brucei brucei) | AID 624268, 2012 | 0.4% of 360,000 active | purified T. brucei MetRS, ATP depletion, Kinase-Glo luminescence | inhibition, % at 11.9 µM;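 active = inhibition above a per-plate cutoff of the control wells' mean inhibition plus 3 SD, cut at about 5.5% in these data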
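Measured by: Kinase-Glo luciferase luminescence reporting remaining unconsumed ATP. Material: purified T. brucei MetRS enzyme. Doses: 11.9 µM compound single dose, 0.9% DMSO. Medium: HEPES buffer containing pyrophosphatase, BSA, spermine, DTT. Times: 15 min preincubation, 2 h reaction, all 25 °C. Reagent: methionine, ATP and bulk E. coli tRNA.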
AHR act cf: AHR activators, confirmation, cell-based, luminescence, luciferase reporter, human; shares compounds with AHR act; human cells, AHR-responsive luciferase reporter; activation, % at 9 µM; 87% of 2,300 active; in the data active = activation above about 49%;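 also: HepG2 hepatoma cells carrying a DRE-driven firefly luciferase reporter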
PXR act counter: human PXR activators, counter-screen for AHR activator project, cell-based, luciferase luminescence | AID 434939, 2010 | 88% of 2,300 active | shares compounds with AHR act | cell-based PXR reporter | activation, % at 11.6 µM; in the data active = activation above about 11%;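 also: human hepatoma DPX-2 cells expressing full-length human PXR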
A number is an active result.

What do the screens show for `COc1cccc(-c2c(NC(=O)c3ccco3)oc3ccc(Cl)cc3c2=O)c1`?
AHR act: 104; bovine MsrA act: inactive; HTR2A ag: inactive; MsrA inhibitor: inactive; AI-2 QS mod: inactive; Tb MetRS inh: inactive; AHR act cf: 84; PXR act counter: 57

How did N#Cc1ccc(C23OCCN2CCn2c3c3ccccc3[n+]2[O-])cc1 (stereo not drawn) do in these assays?
AHR act: 112; bovine MsrA act: inactive; HTR2A ag: inactive; MsrA inhibitor: inactive; Tb MetRS inh: inactive; AHR act cf: 122; PXR act counter: 46

How did Cc1cc(-c2cc(NC(=O)Cc3c[nH]c4ccccc34)ccc2Nc2cccnc2)ccc1F do in these assays?
MsrA inhibitor: inactive

Results for O=C1c2[nH]nc(-c3ccccc3O)c2C(c2ccc(F)cc2)N1Cc1ccco1 (stereo not drawn) ?
AHR act: inactive; bovine MsrA act: inactive; HTR2A ag: inactive; MsrA inhibitor: inactive; AI-2 QS mod: inactive; Tb MetRS inh: inactive

What do the screens show for `O=C1NC2=C(CCc3ccccc32)C(c2ccccc2)N1` (stereo not drawn)?
AHR act: 82; bovine MsrA act: inactive; HTR2A ag: inactive; MsrA inhibitor: inactive; AI-2 QS mod: inactive; Tb MetRS inh: inactive; AHR act cf: inactive; PXR act counter: 22

Results for O=C(Nc1ccc(F)c(Cl)c1)c1nsc(Cl)c1Cl ?
AHR act: inactive; bovine MsrA act: inactive; HTR2A ag: inactive; MsrA inhibitor: inactive; AI-2 QS mod: inactive; Tb MetRS inh: inactive

Results for O=C(c1ccccn1)N1N=C2/C(=C/c3ccccc3)CCCC2C1c1ccccc1 (stereo not drawn) ?
AHR act: 112; bovine MsrA act: inactive; HTR2A ag: inactive; MsrA inhibitor: inactive; AI-2 QS mod: inactive; Tb MetRS inh: inactive; AHR act cf: 108; PXR act counter: 65

How did COc1cccc(/C=C/C(=O)OCC(=O)N2CCCC2)c1OC do in these assays?
AHR act: inactive; bovine MsrA act: inactive; HTR2A ag: inactive; MsrA inhibitor: inactive; Tb MetRS inh: inactive

Results for CCNC(=S)Nc1cccc(NC(=O)c2ccccc2O)c1 ?
AHR act: 86; bovine MsrA act: inactive; HTR2A ag: inactive; MsrA inhibitor: inactive; AI-2 QS mod: inactive; Tb MetRS inh: inactive; AHR act cf: 124; PXR act counter: 14

How did CC(=O)Nc1cccc(OCC(=O)Nc2ccccc2)c1 do in these assays?
AHR act: inactive; bovine MsrA act: inactive; HTR2A ag: inactive; MsrA inhibitor: inactive; AI-2 QS mod: inactive; Tb MetRS inh: inactive

How did C#Cc1ccc(C(=O)Nc2cc(C(N)=O)ccc2N2CCOCC2)cc1 do in these assays?
AHR act: 80; bovine MsrA act: inactive; HTR2A ag: inactive; MsrA inhibitor: inactive; AI-2 QS mod: inactive; Tb MetRS inh: inactive; AHR act cf: 72; PXR act counter: 12

How did Brc1cccc2sc(N3CCN(c4ccccc4)CC3)nc12 do in these assays?
AHR act: 91; bovine MsrA act: inactive; HTR2A ag: inactive; MsrA inhibitor: inactive; AI-2 QS mod: inactive; Tb MetRS inh: inactive; AHR act cf: 108; PXR act counter: 18

What do the screens show for `O=C(Nc1nncs1)C1CC(=O)N(CCc2ccc(F)cc2)C1` (stereo not drawn)?
AHR act: inactive; bovine MsrA act: inactive; HTR2A ag: inactive; MsrA inhibitor: inactive; AI-2 QS mod: inactive; Tb MetRS inh: inactive

Results for CC(=O)N(Cc1ccco1)c1nc(C(=O)Nc2ccc(Cl)cc2)c(C)s1 ?
AHR act: 90; bovine MsrA act: inactive; HTR2A ag: inactive; MsrA inhibitor: inactive; AI-2 QS mod: inactive; Tb MetRS inh: inactive; AHR act cf: 66; PXR act counter: 63

What do the screens show for `Cc1ccc(SCc2nc3ccccc3[nH]2)cc1`?
AHR act: inactive; bovine MsrA act: inactive; HTR2A ag: inactive; MsrA inhibitor: inactive; AI-2 QS mod: inactive; Tb MetRS inh: inactive

How did CCN1CCN(c2ncnc3sc(C(=O)Nc4ccccc4F)c(C)c23)CC1 do in these assays?
AHR act: 128; bovine MsrA act: inactive; HTR2A ag: inactive; MsrA inhibitor: inactive; AI-2 QS mod: inactive; Tb MetRS inh: inactive; AHR act cf: 75; PXR act counter: 23

What do the screens show for `CCCc1ccc(Oc2c(-c3ccc(O)c(C)c3O)n[nH]c2C)cc1`?
AHR act: inactive; bovine MsrA act: inactive; HTR2A ag: inactive; MsrA inhibitor: inactive; AI-2 QS mod: inactive; Tb MetRS inh: inactive

What do the screens show for `COc1ccc(CNC(=O)CSc2nc3ccc(OC)cc3[nH]2)cc1`?
AHR act: inactive; bovine MsrA act: inactive; HTR2A ag: inactive; MsrA inhibitor: inactive; AI-2 QS mod: inactive; Tb MetRS inh: inactive

What do the screens show for `CC(=O)c1ccc(-c2cnc3c(NC=O)cc(-c4ccc(C(=O)N5CCOCC5)cc4)cn23)cc1`?
bovine MsrA act: inactive; HTR2A ag: inactive; MsrA inhibitor: inactive; Tb MetRS inh: inactive

How did O=C1Nc2ccccc2/C1=C/c1ccccc1F do in these assays?
AHR act: 94; bovine MsrA act: inactive; HTR2A ag: inactive; MsrA inhibitor: inactive; AI-2 QS mod: inactive; Tb MetRS inh: inactive; AHR act cf: 93; PXR act counter: 17

How did CC1(C)C(/C=C/C=C/C=C/C=C2\N(CCCCS(=O)(=O)O)c3ccc4ccccc4c3C2(C)C)=[N+](CCCCS(=O)(=O)[O-])c2ccc3ccccc3c21 do in these assays?
AHR act: inactive; bovine MsrA act: inactive; HTR2A ag: inactive; Tb MetRS inh: inactive

Results for Cc1cc(N2CCN(C(=O)OC(C)(C)C)C[C@@H]2C)ccc1N1CCN(Cc2ccccc2)[C@@H](C)C1 ?
MsrA inhibitor: inactive

Results for COc1ccc(N2CCN(C(=O)COC(=O)CCOc3ccccc3C)CC2)cc1 ?
AHR act: inactive; bovine MsrA act: inactive; HTR2A ag: inactive; MsrA inhibitor: inactive; AI-2 QS mod: inactive; Tb MetRS inh: inactive

Results for C/C(=N\Nc1ccc([N+](=O)[O-])cc1[N+](=O)[O-])c1ccc(-n2nncc2C(C)(C)C)cc1 ?
AHR act: 120; bovine MsrA act: inactive; HTR2A ag: inactive; MsrA inhibitor: inactive; AI-2 QS mod: inactive; Tb MetRS inh: inactive; AHR act cf: 78; PXR act counter: 38

Results for O=C(N/N=C/c1c[nH]c2c1ccc1ccccc12)c1ccc([N+](=O)[O-])cc1 ?
AHR act: 105; bovine MsrA act: inactive; HTR2A ag: inactive; MsrA inhibitor: inactive; AI-2 QS mod: inactive; Tb MetRS inh: inactive; AHR act cf: 79; PXR act counter: 11
